Consider one compound from ChEMBL document CHEMBL4308843, “Identification of ABX-1431, a Selective Inhibitor of Monoacylglycerol Lipase and Clinical Candidate for Treatment of Neurological Disorders” (J Med Chem, 2018).

Active and inactive are the calls of the source. No cut-off for these calls is given here.

Data set [1] has as its target T1, Monoglyceride lipase (Rattus norvegicus) (UniProt Q8R431).
T1 sequence (whole entry): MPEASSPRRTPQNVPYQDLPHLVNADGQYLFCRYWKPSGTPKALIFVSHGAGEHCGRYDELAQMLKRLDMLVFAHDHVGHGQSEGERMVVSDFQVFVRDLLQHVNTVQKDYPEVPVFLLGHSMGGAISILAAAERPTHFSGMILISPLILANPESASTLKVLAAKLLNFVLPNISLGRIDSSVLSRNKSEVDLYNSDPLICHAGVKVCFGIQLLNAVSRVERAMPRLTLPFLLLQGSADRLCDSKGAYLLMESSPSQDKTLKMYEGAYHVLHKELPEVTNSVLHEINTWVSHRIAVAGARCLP
Description: Inhibition of MGLL in rat brain membrane homogenates at 0.001 to 10 uM preincubated for 30 mins followed by FP-Rh addition after 30 mins by gel-based ABPP assay. The data set is classed as cell membranes. The method, boiled down:
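Brain protein homogenates (1 mg/mL) treated with compound 0.001–10 µM or DMSO, 30 min at 37°C, then 1 µM FP-Rh (MGLL) or HT-01 (ABHD6), 30 min at 25°C.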

The target in data set [2] is T2, Monoacylglycerol lipase ABHD6 (Mus musculus) (UniProt Q8R2Y0).
T2 sequence (whole entry): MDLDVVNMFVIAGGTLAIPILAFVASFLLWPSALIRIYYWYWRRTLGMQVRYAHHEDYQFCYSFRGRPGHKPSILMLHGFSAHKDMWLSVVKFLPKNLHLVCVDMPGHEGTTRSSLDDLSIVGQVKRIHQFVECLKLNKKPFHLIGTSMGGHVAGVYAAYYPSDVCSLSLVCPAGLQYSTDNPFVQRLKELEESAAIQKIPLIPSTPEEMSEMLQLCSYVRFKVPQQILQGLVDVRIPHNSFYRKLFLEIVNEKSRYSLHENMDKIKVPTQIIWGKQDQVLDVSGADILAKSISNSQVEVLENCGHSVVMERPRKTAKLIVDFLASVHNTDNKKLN
Description: Inhibition of ABHD6 in mouse brain membrane homogenates at 0.001 to 10 uM preincubated for 30 mins followed by FP-Rh addition after 30 mins by gel-based ABPP assay. In kind it is cell membranes.

Data set [3] is described as follows: Volume of distribution at steady state in Sprague-Dawley rat at 1 mg/kg, iv or 5 mg/kg, po by LC-MS analysis. In kind it is ADME, organism-based. The conditions noted are these: in vivo, read-out: Vdss. The method, boiled down: (§1)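 Rats (n = 3 per route) were dosed at 1 mg/kg iv (70% PEG400 in HPBCD/saline) or 5 mg/kg po (70% PEG400 in 0.5% CMC/saline), fasted overnight to 4 h post-dose. Jugular-catheter blood (~100 µL) was sampled to 24 h into 400 µL acetonitrile to stop esterases. Samples were quantified by HPLC-MS/MS, with noncompartmental analysis.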

Data set [4] can be described thus: Oral bioavailability in Sprague-Dawley rat at 5 mg/kg by LC-MS analysis. In kind it is ADME, organism-based. The conditions noted are these: in vivo. The method, boiled down:
as §1

A short description of data set [5]: Tmax in Beagle dog at 1 mg/kg, iv or 1 mg/kg, po by LC-MS analysis. In kind it is ADME, organism-based, Canis lupus familiaris. The conditions noted are these: in vivo. The method, boiled down:
(§2)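 Male beagle dogs (n = 3 per route), 10–12 months old, were dosed at 1 mg/kg iv or po in PEG400/ethanol/PBS (7/2/1), fasted overnight to 2 h post-dose. Peripheral venous blood was sampled to 24 h into K2EDTA and plasma frozen at −80 °C. Plasma was quantified by HPLC-MS/MS, with noncompartmental analysis.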

Data set [6] can be described thus: Half life in Beagle dog at 1 mg/kg, iv by LC-MS analysis. The conditions noted are these: in vivo. The data set is classed as ADME, organism-based, Canis lupus familiaris. The method, boiled down:
as §2

A short description of data set [7]: Oral bioavailability in Beagle dog at 1 mg/kg by LC-MS analysis. In kind it is ADME, organism-based, Canis lupus familiaris. The note with it: in vivo. The method, boiled down:
as §2

The target in data set [8] is T3, Cytochrome P450 1A2 (Homo sapiens, UniProt P05177).
T3 sequence (P05177 whole entry): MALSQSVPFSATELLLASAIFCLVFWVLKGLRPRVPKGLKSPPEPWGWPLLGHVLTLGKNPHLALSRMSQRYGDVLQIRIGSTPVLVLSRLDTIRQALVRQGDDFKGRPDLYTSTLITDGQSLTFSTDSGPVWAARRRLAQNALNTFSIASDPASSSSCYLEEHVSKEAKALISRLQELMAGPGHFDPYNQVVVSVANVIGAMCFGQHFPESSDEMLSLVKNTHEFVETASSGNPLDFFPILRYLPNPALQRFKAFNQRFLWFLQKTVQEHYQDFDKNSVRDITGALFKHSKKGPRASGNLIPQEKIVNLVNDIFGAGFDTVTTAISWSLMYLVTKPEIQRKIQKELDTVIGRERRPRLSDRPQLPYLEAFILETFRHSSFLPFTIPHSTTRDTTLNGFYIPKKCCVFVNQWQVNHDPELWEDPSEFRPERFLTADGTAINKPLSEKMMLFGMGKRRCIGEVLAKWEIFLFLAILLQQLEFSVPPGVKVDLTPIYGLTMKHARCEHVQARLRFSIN
As to the kind of experiment: Inhibition of recombinant human CYP1A2. The data set is classed as ADME.

The target of data set [9] is Cytochrome P450 2C9 (Homo sapiens, UniProt P11712). As to the kind of experiment: Inhibition of recombinant human CYP2C9. The data set is classed as ADME.
Sequence of Cytochrome P450 2C9 (P11712 whole entry): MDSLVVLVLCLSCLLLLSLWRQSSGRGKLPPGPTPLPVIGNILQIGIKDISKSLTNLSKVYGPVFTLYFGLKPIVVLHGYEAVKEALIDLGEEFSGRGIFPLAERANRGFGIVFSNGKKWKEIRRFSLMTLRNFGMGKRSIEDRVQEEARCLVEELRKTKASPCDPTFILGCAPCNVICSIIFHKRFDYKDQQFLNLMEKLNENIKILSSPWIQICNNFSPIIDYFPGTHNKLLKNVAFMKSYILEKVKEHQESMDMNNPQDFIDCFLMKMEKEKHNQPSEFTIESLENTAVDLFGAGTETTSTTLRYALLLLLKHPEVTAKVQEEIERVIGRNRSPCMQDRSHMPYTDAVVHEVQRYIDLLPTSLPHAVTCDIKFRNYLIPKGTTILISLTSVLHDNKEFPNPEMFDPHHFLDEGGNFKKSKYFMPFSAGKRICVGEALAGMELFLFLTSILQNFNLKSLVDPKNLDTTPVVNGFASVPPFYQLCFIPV
Data set [10] addresses Cytochrome P450 2C19 (Homo sapiens, UniProt P33261). As to the kind of experiment: Inhibition of recombinant human CYP2C19. The data set is classed as ADME.
Data set [11] addresses Cytochrome P450 3A4 (Homo sapiens, UniProt P08684). Description: Inhibition of recombinant human CYP3A4. In kind it is ADME.
A short description of data set [12]: Substrate activity at BCRP (unknown origin) at 10 uM. In kind it is ADME. The note with it: human.
Data set [13] has as its target hERG (KCNH2) (Homo sapiens, UniProt Q12809). Description: Inhibition of human ERG.
Data set [14] has as its system Mus musculus. As to the kind of experiment: In vivo inhibition of ABHD6 in po dosed ICR mouse brain measured 4 hrs post dose in presence of FP-Rh probe by gel-based ABPP assay. The data set is classed as functional. The method, boiled down:
(§3)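 Male ICR mice, 6–12 weeks old, given single oral doses (0.5–32 mg/kg, n = 3) in PEG400:ethanol:PBS (7/2/1 v/v/v) at 5 mL/kg. Brains were removed 4 h later and one hemisphere processed for gel-based ABPP. Proteome was labeled with FP-Rh (1 µM, 30 min) and read by in-gel fluorescence relative to vehicle.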

The test system of data set [15] is Mus musculus. As to the kind of experiment: In vivo inhibition of CES1c in po dosed ICR mouse brain measured 4 hrs post dose in presence of FP-Rh probe by gel-based ABPP assay. The data set is classed as functional. The method, boiled down:
as §3

For data set [16], the system named is Mus musculus. As to the kind of experiment: In vivo inhibition of MGLL in ICR mouse brain at 25 mg/kg, po measured at 4 hrs post dose in presence of FP-Rh probe by gel-based ABPP assay. In kind it is functional, organism-based.
In data set [17] the test system is Rattus norvegicus. Description: Antinociceptive activity in po dosed Sprague-Dawley rat brain assessed as inhibition of MGLL activity measured after 4 hrs post dose in presence of FP-Rh probe by gel-based ABPP assay. The data set is classed as functional. The method, boiled down:
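Male Sprague Dawley rats, 6–12 weeks old, given single oral doses (0.03–10 mg/kg) in 0.5% methylcellulose at 5 mL/kg. Brains were taken 4 h post-dose and forebrain sections excised from one hemisphere. Brain proteome was labeled with FP-Rh (1 µM, 30 min) and analyzed by SDS-PAGE with in-gel fluorescence. Band intensity was normalized to vehicle.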

The nature of data set [18]: Inhibition of BCRP (unknown origin) at 10 uM. In kind it is ADME. The conditions noted are these: human.

Sequence of Cytochrome P450 2C19 (P33261 whole entry): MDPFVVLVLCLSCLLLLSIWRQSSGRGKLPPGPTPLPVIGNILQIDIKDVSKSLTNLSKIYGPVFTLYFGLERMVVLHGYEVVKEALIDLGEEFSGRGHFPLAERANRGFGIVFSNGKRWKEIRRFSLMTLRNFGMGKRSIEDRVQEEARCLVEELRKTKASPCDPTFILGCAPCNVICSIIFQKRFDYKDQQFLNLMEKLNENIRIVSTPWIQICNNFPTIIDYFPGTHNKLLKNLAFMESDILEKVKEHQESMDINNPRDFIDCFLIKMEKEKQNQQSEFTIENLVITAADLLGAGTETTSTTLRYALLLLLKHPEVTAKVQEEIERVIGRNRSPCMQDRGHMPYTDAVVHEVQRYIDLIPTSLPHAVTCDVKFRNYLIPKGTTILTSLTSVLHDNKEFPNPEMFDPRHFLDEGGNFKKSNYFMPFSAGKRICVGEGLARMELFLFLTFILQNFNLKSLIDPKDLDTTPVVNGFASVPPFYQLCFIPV
Sequence of hERG (KCNH2) (Q12809 whole entry): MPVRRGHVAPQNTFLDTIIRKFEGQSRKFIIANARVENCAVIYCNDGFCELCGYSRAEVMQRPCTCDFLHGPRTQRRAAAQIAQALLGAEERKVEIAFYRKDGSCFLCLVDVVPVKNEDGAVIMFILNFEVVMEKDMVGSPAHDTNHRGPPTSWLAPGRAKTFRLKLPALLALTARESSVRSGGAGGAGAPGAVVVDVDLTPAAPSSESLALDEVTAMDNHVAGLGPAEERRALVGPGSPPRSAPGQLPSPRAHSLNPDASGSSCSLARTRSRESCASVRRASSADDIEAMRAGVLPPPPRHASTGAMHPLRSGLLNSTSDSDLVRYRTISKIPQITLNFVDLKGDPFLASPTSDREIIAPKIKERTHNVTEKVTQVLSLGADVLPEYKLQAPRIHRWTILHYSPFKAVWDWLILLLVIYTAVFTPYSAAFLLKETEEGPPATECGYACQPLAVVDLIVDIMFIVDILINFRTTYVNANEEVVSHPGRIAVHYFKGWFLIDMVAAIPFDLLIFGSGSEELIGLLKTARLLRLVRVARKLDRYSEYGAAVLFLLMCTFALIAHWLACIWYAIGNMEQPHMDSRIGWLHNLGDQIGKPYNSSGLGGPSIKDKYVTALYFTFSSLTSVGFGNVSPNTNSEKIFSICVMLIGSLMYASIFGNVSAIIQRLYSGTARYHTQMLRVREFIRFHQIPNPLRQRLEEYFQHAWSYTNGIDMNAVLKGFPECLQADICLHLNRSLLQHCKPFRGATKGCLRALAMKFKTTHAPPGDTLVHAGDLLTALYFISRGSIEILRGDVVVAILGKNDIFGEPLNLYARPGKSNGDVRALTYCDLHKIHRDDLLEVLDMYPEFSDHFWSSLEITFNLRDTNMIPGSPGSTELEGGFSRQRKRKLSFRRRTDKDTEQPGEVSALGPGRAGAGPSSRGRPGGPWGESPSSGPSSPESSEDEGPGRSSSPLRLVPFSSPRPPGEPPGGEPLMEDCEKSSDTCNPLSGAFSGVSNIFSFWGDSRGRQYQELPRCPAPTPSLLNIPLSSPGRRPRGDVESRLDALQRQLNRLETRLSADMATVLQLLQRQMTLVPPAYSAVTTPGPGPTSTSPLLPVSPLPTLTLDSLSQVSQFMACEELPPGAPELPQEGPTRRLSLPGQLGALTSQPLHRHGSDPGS
Sequence of Cytochrome P450 3A4 (P08684 whole entry): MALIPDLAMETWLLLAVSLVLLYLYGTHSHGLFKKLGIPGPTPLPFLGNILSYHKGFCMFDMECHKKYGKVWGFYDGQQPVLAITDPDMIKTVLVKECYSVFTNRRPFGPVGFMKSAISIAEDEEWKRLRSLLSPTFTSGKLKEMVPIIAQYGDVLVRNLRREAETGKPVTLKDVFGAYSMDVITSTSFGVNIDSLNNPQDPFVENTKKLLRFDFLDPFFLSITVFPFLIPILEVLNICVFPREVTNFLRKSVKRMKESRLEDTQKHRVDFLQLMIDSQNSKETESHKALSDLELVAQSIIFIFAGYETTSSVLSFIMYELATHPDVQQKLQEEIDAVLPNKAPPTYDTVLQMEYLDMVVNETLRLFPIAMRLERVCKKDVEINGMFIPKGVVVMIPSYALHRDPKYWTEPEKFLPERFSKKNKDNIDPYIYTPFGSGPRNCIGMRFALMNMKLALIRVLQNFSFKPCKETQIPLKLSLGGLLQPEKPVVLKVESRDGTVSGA

As a reminder, the bioavailability is the share of a dose that reaches the circulation, judged against a reference dose that is usually intravenous. Low values mean poor availability, high ones good availability. What is called Tmax is the time at which the peak concentration occurs. What is called half-life is the time in which the quantity being followed falls by half. The low end stands for fast loss, the high end for slow loss. What is called IC50 is the concentration needed to halve the response being measured. One may read the IC20 as the concentration at which the effect reaches the 20% level. A word on the ED50: it is the dose that gives a 50% effect, or the effect in half of the subjects. Turning to `O=C(OC(C(F)(F)F)C(F)(F)F)N1CCN(Cc2ccc(C(F)(F)F)cc2N2CCCC2)CC1` [ELCUBRAGISTAT], the inhibition entry in [1], in data set [2] and in [16] was “Active” each time. Besides, in data set [3], the Vd amounted to 3.2 L/kg. The bioavailability in data set [4] came out at 64%; in data set [7], 57%. In data set [5], the Tmax turned out to be 1 h. The compound also gave a half-life in data set [6] of 6.1 h. In addition, the concentration for half-maximal inhibition (IC50) in data set [8], in data set [9], in [10] and in data set [11] was above 50 µM throughout. In addition, the Activity result in [12] is on record as “Not Active”. For the same compound, the IC20 in data set [13] is 7 µM. The ED50 in data set [14] came to 32 mg/kg; in data set [15], 32 mg/kg; in [17], 0.5 mg/kg. Besides, the “inhibition (INH)” value in data set [18] was “Not Active”.
